# 697 NFkB inh – lowers PMA/ionomycin-induced NF-kB signal in 697 B cells. 697 B-cell NF-kB luciferase reporter, 16 h. inhibition, % at 4 µM. 330,000 tested, 0.33% active. AID 435022; in the data active = inhibition above about 35%
# MPTP block – blocks calcium-induced mitochondrial swelling | isolated mouse mitochondria, Ca2+ swelling absorbance, 30 min | inhibition, % at 10 µM | 360,000 tested, 1.4% active;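 active = inhibition of 50% or more, scaled per plate between neutral and stimulator controls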;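 note: 0% = DMSO wells given calcium and 100% = 1 mM EGTA wells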
# Jurkat NFkB inh – inhibitors of the PMA/ionomycin-induced NF-kB reporter in Jurkat cells; 330,000 tested, 0.53% active; PMA/ionomycin-induced NF-kB luciferase reporter, luminescence; inhibition, % at 4 µM; AID 435003; in the data active = inhibition above about 50%
# aDG glyco act – alpha-DG glycosylation activation; Pro5-aDG cells, alpha-DG glycosylation AlphaScreen (IIH6); 0% Pro5, 100% B10-LARGE cell signal; activation, % at 10 µM; 360,000 tested, 0.22% active;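 active = activation of at least 8% versus controls, or a plate z-score of at least 8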;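 note: Pro5 are CHO cells carrying HIG-tagged alpha-DG that lacks glycosylation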
# NR2E3 ag-1 – activates human NR2E3 receptor. Q9Y5X4. CHO-S Gal4-NCOR/VP16-NR2E3 two-hybrid, luciferase. inhibition of corepressor binding, % at 3.98 µM. 360,000 tested, 0.35% active;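 active = inhibition above the mean of all tested compounds plus 3 SD, cut at about 70% in these data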;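 note: 0% = DMSO with NR2E3 transfected cells and 100% = cells lacking NR2E3 construct; higher means lower luciferase signal from less NR2E3 corepressor binding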
# Target sequence (Q9Y5X4 whole entry, looked up, the tested form may be a part): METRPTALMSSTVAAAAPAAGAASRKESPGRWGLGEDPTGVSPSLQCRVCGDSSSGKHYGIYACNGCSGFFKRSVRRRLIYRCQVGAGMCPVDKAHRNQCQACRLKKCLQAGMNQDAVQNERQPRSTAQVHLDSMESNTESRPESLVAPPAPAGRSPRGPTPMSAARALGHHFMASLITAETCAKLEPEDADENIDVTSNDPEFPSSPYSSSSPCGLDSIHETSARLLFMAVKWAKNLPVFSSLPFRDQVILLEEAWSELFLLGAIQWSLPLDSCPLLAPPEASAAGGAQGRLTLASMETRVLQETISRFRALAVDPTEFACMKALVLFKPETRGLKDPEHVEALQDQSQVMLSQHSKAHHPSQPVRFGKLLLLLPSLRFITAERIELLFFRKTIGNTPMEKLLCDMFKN
# NR2E3 ag-2 – activates human photoreceptor nuclear receptor NR2E3; Q9Y5X4; GST-NR2E3/biotin-RetCOR TR-FRET, 1536-well; inhibition of corepressor binding, % at 4.78 µM; 320,000 tested, 0.12% active; AID 2300;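 active = percent inhibition above the cutoff of mean plus 3 SD of all tested compounds, set per screening campaign, cut at about 20% in these data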;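 note: 0% = DMSO wells and 100% = biotin wells as full block of FRET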
#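 Material: NR2E3–RetCOR corepressor complex / Incubation: Compound–protein incubation for 5 h at 4 °C / Dosing: compound at 4.8 µM, single dose / Detection: time-resolved FRET / Benchmarks: high control biotin, low control 0.6% DMSO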
# Rh123 counter – Rhodamine 123 counter-screen of mitochondrial pore hits. shares compounds with MPTP block. isolated mitochondria, membrane potential, Rhodamine 123 fluorescence. inhibition, % at 10 µM. 5,000 tested, 78% active; in the data active = inhibition above about 22%;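 note: 0% = DMSO vehicle and 100% = positive control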
# MPTP swell DR – dose response confirmation of mitochondrial permeability transition pore inhibitors. shares compounds with MPTP block. isolated mitochondria swelling, absorbance. IC50, µM. 780 tested, 58% active. AID 651561; in the data active = IC50 below about 20 µM
# MPTP cs DR – MPTP inhibitor counter-screen activity, dose response. shares compounds with MPTP block. isolated mitochondria counterscreen, fluorescence read-out. IC50, µM. 780 tested, 49% active. AID 651564; in the data active = IC50 below about 80 µM
# * hit, by the source's call; i = inactive; . = no result shown. Only some compounds are listed: those with a hit (about 2.4% of all), similar ones and a draw of the others.
SMILES,697 NFkB inh,MPTP block,Jurkat NFkB inh,aDG glyco act,NR2E3 ag-1,NR2E3 ag-2,Rh123 counter,others
COc1cccc(CN(C)C(=O)c2cc(COc3c(F)cccc3F)on2)c1,21.7,-0.5,0.0,-0.2,-5.6,-7.8,.,
Cc1ccc(S(=O)(=O)NCc2ccc(C(=O)NCCN(Cc3ccccc3)C(C)C)cc2)cc1,-15.1,50.9*,2.1,5.4,-4.1,4.2,71.1*,
O=C(Nc1nc(=S)ss1)c1ccc(Cl)cc1Cl,.,87.6*,.,-0.1,-16.1,-0.6,63.9*,
CCc1cccc(C)c1NC(=O)CSc1nnc(-c2cc3cc(Br)ccc3o2)n1CC,-31.2,92.4*,12.3,0.5,11.2,3.9,84.1*,
O=C(N/N=C/c1ccc([N+](=O)[O-])o1)c1cc2c(ccc3ccccc32)o1,.,-0.9,.,3.0,-33.5,.,.,
CN1CCN(C(c2ccc(Cl)cc2)c2cc(Cl)c3cccnc3c2O)CC1 (stereo unspecified),-27.1,74.7*,16.4,0.1,-33.1,6.5,-22.9,
COC1CC(=O)C2OC(c3ccccc3)OCC2O1 (stereo unspecified),.,0.2,.,0.3,-2.0,.,.,
O=C1c2ccc(Oc3ccc([N+](=O)[O-])cc3)cc2C(=O)N1c1ccncc1,14.0,87.2*,2.8,0.0,4.5,-0.7,79.0*,
Cc1c(C(=O)NC(=S)NCc2cccnc2)cccc1[N+](=O)[O-],18.9,-0.2,2.3,0.0,-18.4,3.0,.,
CCCCn1c(SCC(=O)c2ccccc2)nc2ccsc2c1=O,-10.9,64.2*,5.1,0.9,-22.6,0.8,9.7,MPTP swell DR=i;MPTP cs DR=>80
CC(C)CN(C(=O)COc1cccc(-n2cnnn2)c1)C1CCS(=O)(=O)C1 (stereo unspecified),9.9,1.0,12.2,-0.1,0.9,-2.3,.,
CC(CCc1ccccc1)N1CCN(C)CC1 (stereo unspecified),7.6,-0.3,4.9,-0.2,14.7,0.8,.,
CCN(CC)c1ccc(C=C2SC(=S)NC2=O)cc1,.,63.6*,.,0.2,-5.6,.,78.4*,
N#CC1=C(N)NC(SCc2ccccc2)=C(C#N)C12CCCCC2,8.0,68.2*,-1.0,0.0,-13.9,-1.2,74.4*,
CCCCn1c(=O)[nH]c(=O)c2c1nc(COC(=O)c1c(C)noc1C)n2CCC,23.2,0.8,0.8,0.4,2.8,1.7,.,
CC(=O)c1cccc(NC(=O)CCc2nnc3ccc(NCc4ccc5c(c4)OCO5)nn23)c1,15.6,1.2,-3.9,0.0,-11.2,-4.2,.,
Cc1ccc(N(CC(=O)NC(C)C)C(=O)CCC(=O)Nc2ccccn2)c(C)c1,.,-0.8,.,-0.1,-24.7,.,.,
CCOC(=O)c1c(CN2CCN(CCO)CC2)n(C)c2cc(Br)c(OC)cc12,6.4,68.2*,6.4,0.8,15.3,0.2,-10.1,MPTP swell DR=i;MPTP cs DR=>80
COc1ccc(CNC(=O)c2cc3c(C)nc4ccccc4c3o2)c(OC)c1,13.9,73.4*,42.8,-0.1,98.9*,0.3,96.2*,
CC(C)c1ccc(OCc2ccc(C(=O)N3CCCC3)o2)cc1,-86.3,84.0*,-35.8,0.8,-112.4,-0.5,11.7,MPTP swell DR=12*;MPTP cs DR=18.1*
N#CC1=C(N)NC(SCC(=O)c2ccc(Cl)cc2)=C(C#N)C12CCCC2,8.2,30.4,-11.5,0.4,-22.7,1.1,.,
COCC(C)NC(=O)c1cc2c(ccc3ccccc32)oc1=O (stereo unspecified),-40.9,0.6,-2.9,0.1,-9.8,2.2,.,
CC(C)[C@H](NC(=O)C1CCN(S(=O)(=O)c2ccc(F)cc2)CC1)C(=O)NCc1ccncc1,4.5,-0.5,6.6,0.0,3.5,-2.3,.,
O=C(Nc1cccc(Cl)c1)Nc1nnc(-c2ccncc2)s1,-107.1,101.4*,8.8,-0.5,89.2*,0.1,55.1*,
CN1CCN(CCOC2Cc3ccccc3Sc3ccc(Cl)cc32)CC1 (stereo unspecified),-1.3,89.8*,-11.6,2.0,-2.8,-0.7,-11.4,MPTP swell DR=6.45*;MPTP cs DR=>80
SMILES,697 NFkB inh,MPTP block,Jurkat NFkB inh,aDG glyco act,NR2E3 ag-1,NR2E3 ag-2,Rh123 counter,others
O=C(Cc1ccccc1)N1CCCC(c2nc(-c3ccc(S(=O)(=O)N4CCCC4)cc3)no2)C1 (stereo unspecified),20.6,3.6,4.8,0.0,-15.9,-1.1,.,
CCCCNC(=O)C1C(c2ccc(C(F)(F)F)cc2)=Nc2ccccc2N1C(=O)c1ccc2nc(C)[nH]c2c1 (stereo unspecified),.,-1.0,.,0.2,.,.,.,
C/C=C1\NC(=O)[C@H](C)NC(=O)[C@@H](NC(=O)[C@@H](Cc2ccc(O)cc2)NC(=O)[C@@H](NC(=O)/C(C)=C/C)C(C)C)[C@@H](C)OC(=O)[C@H](CCCCc2ccc(O)cc2)NC(=O)[C@@H](CCC(=O)OC)NC1=O,.,1.5,.,-0.1,-5.5,.,.,
C[C@@H]1CN([C@@H](C)CO)C(=O)CCCn2nncc2CO[C@@H]1CN(C)S(=O)(=O)c1ccc(C#N)cc1,.,0.8,.,0.5,5.0,.,.,
O=C(O)c1ccc(NC(=S)NC2CCCCC2)cc1,-17.6,0.4,8.3,0.0,-4.5,-3.4,.,
CCCCOc1ccc(CSc2nc(C)[nH]c2[N+](=O)[O-])cc1[N+](=O)[O-],-39.0,56.0*,-30.1,0.4,32.7,-0.8,74.8*,
Fc1ccc(-[n+]2nc(Nc3ccccc3)sc2-c2cccc(Cl)c2Cl)cc1,-41.1,95.3*,-31.9,-0.1,-8.6,2.5,108.9*,
COc1ccc(N=c2cc(-c3ccc(O)cc3)oc3ccccc23)cc1,-16.9,68.5*,-8.7,0.1,-22.7,1.5,72.8*,
CC1(C)CC(N=Cc2c(O)n(Cc3ccc4c(c3)OCO4)c(=O)c3ccccc23)CC(C)(C)N1,17.2,52.7*,13.6,-0.3,3.7,0.2,-21.8,MPTP swell DR=4.9*;MPTP cs DR=>80
CCCCC/C=N/NC(=O)c1[nH]c2ccc([N+](=O)[O-])cc2c1C,0.2,76.2*,12.7,0.2,-4.6,-2.1,72.7*,
CC(C)CCN1C(=O)c2ccc(C(=O)Nc3cc(C(=O)O)cc(C(=O)O)c3)cc2C1=O,2.5,-0.5,9.5,0.0,-12.8,.,.,
CC(=O)NC(NC(=S)Nc1ccc(N=Nc2ccccc2C)cc1C)C(Cl)(Cl)Cl (stereo unspecified),-16.2,88.1*,-28.1,0.6,-46.4,5.6,63.2*,
COc1ccc(C2(C)NC(=O)N(CC(=O)Nc3ccc(-c4nc5ccc(C)cc5s4)cc3)C2=O)cc1 (stereo unspecified),-103.7,-1.5,-80.8,-0.3,-116.8,2.4,.,
Cc1ccc(CSc2ncn(-c3ccccc3)n2)cc1,11.5,2.3,-11.6,-0.2,-41.1,-1.8,.,
O=C(C[n+]1cnn(CC(=O)c2ccc(Cl)cc2Cl)c1)c1ccc([N+](=O)[O-])cc1,.,58.5*,.,-0.2,-11.0,-1.4,-15.4,MPTP swell DR=7.06*;MPTP cs DR=>80
CCCc1cc(=O)[nH]c(SCc2cc(C(=O)OC)c(C)o2)n1,-2.5,3.3,3.3,0.3,-18.2,-1.3,.,
N#C/C(=C\c1ccc[nH]1)C(=O)Nc1ccccc1F,-42.1,0.4,-54.4,0.1,-148.2,.,.,
CCOC(=O)C1(CCCc2ccccc2)CCN(Cc2nccn2CC)CC1,-44.9,56.3*,-12.0,5.0,-3.8,-2.5,40.0*,
CCCCC[C@@H](C)N1C[C@H](COCc2ccccc2)Oc2cc(N3CCC[C@H]3COC)ccc2S1(=O)=O,.,0.7,.,-0.2,-27.6,.,.,
